# Screening results as filed in PubChem.
# Shown are actives, neighbours in structure and some others; about 2.9% of the full set was active somewhere.
# SENP7 inh – blocks the human protease SENP7; AID 434973; 1.5% of 330,000 active; recombinant SENP7, Z-RLRGG-aminoluciferin luminescence, 40 min; inhibition, % at 5 µM; Q9BQF6;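 active = inhibition above about 50% at the single test dose, limit read from the data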;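 also: plate controls were DMSO with enzyme for no effect and no enzyme buffer wells for full effect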
# HSP90 inh – HSP90 refolding inhibition in rabbit reticulocyte lysate; luciferase refolding luminescence, 3 h; inhibition, % at 5.6 µM; 0.91% of 290,000 active; AID 1789;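 active = inhibition above the screen-wide mean plus 3 SD, computed separately per campaign, cut at about 16% in these data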;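 also: 0% = DMSO wells and 100% = 60 µM geldanamycin wells; inhibitors lower the luminescence because luciferase stays unfolded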
# SENP6 block – blocks the human protease SENP6; AID 2599; 1.8% of 330,000 active; Q9GZR1; Recombinant SENP6 catalytic domain, aminoluciferin luminescence; inhibition, % at 10 µM;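 active = inhibition above about 50% at the single tested dose, limit read from the data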;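 also: plate controls were DMSO wells with enzyme for no effect and DMSO wells lacking enzyme for full effect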
# SENP8 block-1 – SENP8 (human) protease inhibition; recombinant SENP8, Nedd8 substrate fluorescence; inhibition, % at 20 µM; 0.64% of 360,000 active; AID 602440; in the data active = inhibition mostly above about 40%, no sharp cut-off; inactive = mostly below about 27%
# Target sequence (Q96LD8 whole entry, looked up): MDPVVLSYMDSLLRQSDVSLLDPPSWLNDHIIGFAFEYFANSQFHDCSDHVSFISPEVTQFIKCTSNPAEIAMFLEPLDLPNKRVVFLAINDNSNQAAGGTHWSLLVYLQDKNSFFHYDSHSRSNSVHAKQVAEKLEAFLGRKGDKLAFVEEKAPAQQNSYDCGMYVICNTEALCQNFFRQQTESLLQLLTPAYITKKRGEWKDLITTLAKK
# SENP8 block-2 – SENP8 protease inhibition; Q96LD8; purified SENP8, Z-RLRGG-aminoluciferin cleavage, luminescence; inhibition, % at 10 µM; 1.2% of 330,000 active; AID 2540; in the data active = inhibition above about 50%
# SENP1 FRET inh – blocks the human SENP1 SUMO protease catalytic domain; recombinant SENP1 catalytic domain, CyPet-SUMO1-YPet FRET cleavage; inhibition, % at 10 µM; Q9P0U3; 0.21% of 360,000 active;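 active = inhibition at least 30% at 10 µM, raw YFP signal under a set limit, fluorescence ratio 0.5 to 1.5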;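 also: 0% = enzyme with DMSO and 100% = no enzyme wells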
# Target sequence (Q9P0U3 419-644 limits assumed): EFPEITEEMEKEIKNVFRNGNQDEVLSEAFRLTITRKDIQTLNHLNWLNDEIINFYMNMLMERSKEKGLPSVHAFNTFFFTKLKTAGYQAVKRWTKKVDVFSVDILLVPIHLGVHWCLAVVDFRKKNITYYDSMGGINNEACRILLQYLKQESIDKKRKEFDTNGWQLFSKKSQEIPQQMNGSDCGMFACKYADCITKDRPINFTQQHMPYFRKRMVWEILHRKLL
#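 Material: hSENP1 catalytic domain, recombinant; medium: Tris pH 8 with BME, BSA, NP40 and catalase; compound: single concentration of 10 µM compound, 0.5% DMSO final; technique: FRET read of cyan and yellow fluorescence; timing: 50 min enzyme reaction, room temperature, light-protected; reagent: SFCypet-SUMO1-SFYpet substrate at 25 nM; control set: no-enzyme low, enzyme-DMSO high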
# SENP8 conf – confirmation of human SENP8 protease inhibitors. AID 488912. 40% of 6,200 active. Recombinant SENP8, Z-RLRGG-aminoluciferin luminescence, 60 min. shares compounds with SENP7 inh. inhibition, % at 12.5 µM;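 active = mean inhibition across replicates above about 50%, limit read from the data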
# SENP6 conf – confirmation of human SENP6 protease inhibitors; recombinant SENP6, Z-RLRGG-aminoluciferin luminescence; inhibition, % at 12.5 µM; shares compounds with SENP7 inh; 58% of 6,200 active
# SENP7 confirm – human SENP7 inhibition, confirmed | shares compounds with SENP7 inh | inhibition, % at 12.5 µM | AID 488917 | 69% of 6,200 active | recombinant SENP7, Z-RLRGG-aminoluciferin luminescence, 40 min
# Casp3 SENP sel – selectivity test for SENP inhibitors: human caspase-3 inhibition; shares compounds with SENP7 inh; purified caspase-3, Z-DEVD-aminoluciferin luminescence, 60 min; inhibition, % at 12.5 µM; 60% of 6,200 active; AID 488918;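 active = mean inhibition above about 50%, limit read from the data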;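 also: plate controls were enzyme with DMSO for no effect and wells without caspase-3 for full effect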
# Target sequence (P42574 28-227 limits assumed): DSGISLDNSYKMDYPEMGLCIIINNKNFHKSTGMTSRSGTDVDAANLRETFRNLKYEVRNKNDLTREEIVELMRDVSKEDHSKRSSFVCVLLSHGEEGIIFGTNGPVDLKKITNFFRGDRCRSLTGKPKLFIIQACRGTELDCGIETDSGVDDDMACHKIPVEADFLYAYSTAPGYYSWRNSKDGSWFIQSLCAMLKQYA
# Luc interf – interferes with luciferase luminescence in SENP counter-screen; shares compounds with SENP7 inh; Pre-incubated SENP8/Z-RLRGG-aminoluciferin, luciferase luminescence interference; inhibition, % at 12.5 µM; 39% of 6,200 active; AID 488919;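 active = mean inhibition above about 50% when retested at one dose, limit read from the data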;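 also: plate controls were DMSO wells with completed reaction for no effect and substrate without enzyme for full effect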
# * hit, by the source's call; i = inactive; . = no result given.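 The calls were made as follows, unless noted: active = mean inhibition above about 50% in the one-dose retest (limit read from the data); inactive = the rest.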
SMILES,SENP7 inh,HSP90 inh,SENP6 block,SENP8 block-1,SENP8 block-2,SENP1 FRET inh,SENP8 conf,SENP6 conf,SENP7 confirm,Casp3 SENP sel,Luc interf
Cc1nnc(SCC(=O)NCc2ccccc2Cl)[nH]c1=O,4.1,2.5,9.3,-12.1,5.1,-0.6,.,.,.,.,.
Cc1cccc(NC(=O)C2CCN(C(=O)N3CCOc4ccccc43)CC2)c1C,10.4,2.0,-15.9,14.2,-13.6,1.0,.,.,.,.,.
Nc1ccn([C@@H]2O[C@H](C(=O)N3CCCN(Cc4cccs4)CC3)[C@@H](O)[C@H]2O)c(=O)n1,.,.,.,30.4,.,1.4,.,.,.,.,.
COc1ccc(C(=O)/C=C/c2ccc(O)cc2)cc1,62.0*,-4.2,48.3,-61.5,51.0*,1.0,8.7,56.6*,76.4*,10.7,89.4*
CCOC(=O)N=S(N)(=O)c1ccccc1 (stereo not given),1.1,4.9,0.8,7.1,0.6,0.6,.,.,.,.,.
O=[N+]([O-])c1cccc(C=Nc2cccc3ccccc23)c1O,42.9,13.3,87.7*,-279.5,85.5*,-20.6,10.7,39.1,4.5,1.3,-0.7
Cc1cc(O)c2c(c1)C(=O)c1cc(O)cc(O)c1C2=O,79.9*,.,97.0*,26.0,94.3*,10.7,95.7*,98.2*,101.8*,93.9*,80.7*
Cc1cccc(CSc2cn(CC(=O)N3CCOCC3)c3ccccc23)c1,74.1*,-2.4,64.5*,19.0,71.6*,0.6,87.2*,86.7*,95.9*,69.5*,59.1*
O=C(CNc1cccc2ccccc12)N/N=C/C(Br)=C/c1ccccc1,39.1,5.1,80.0*,-47.6,55.5*,-14.2,10.0,13.5,12.2,4.9,4.6
Clc1cccc(-c2nc(-c3ccc(-c4nn[nH]n4)cc3)no2)c1,79.2*,.,99.3*,13.5,94.7*,0.5,96.9*,97.2*,100.3*,83.3*,88.9*
O=C(OCc1c(Cl)cccc1Cl)c1ccccn1,1.8,2.9,3.1,9.1,-3.1,2.4,.,.,.,.,.
COc1ccc(N=Nc2cc(C)ccc2O)cc1,98.7*,3.5,8.8,-10.6,95.7*,3.9,84.5*,97.4*,102.1*,91.9*,92.4*
Cc1cnc(NC(=O)c2sc3ccccc3c2Cl)s1,84.0*,4.6,80.2*,-98.0,66.1*,-1.1,21.3,49.9,53.0*,25.8,7.0
Cc1cc(NC(=O)c2ccc(NC(=O)c3cccs3)cc2)no1,-4.5,2.8,5.6,1.5,2.5,3.0,.,.,.,.,.
CCOC(=O)N1CCN(CCC(=O)Nc2cccc(C)c2)CC1,-4.6,-4.5,-11.1,9.5,-4.3,-1.0,.,.,.,.,.
O=C(NC(=S)Nc1nc2ccc(F)cc2s1)c1ccco1,61.9*,1.6,68.8*,12.0,11.8,-2.3,12.9,12.6,10.3,4.4,2.1
COc1cc(C)c(C(=O)Oc2cc(C)c(C(=O)O)c(O)c2)c(O)c1,-2.7,.,55.5*,33.5,55.4*,-0.4,42.1,34.8,63.6*,22.1,58.9*
O=C(CN1CCN(Cc2ccccc2)CC1)N/N=C/c1ccc(Br)s1,-9.4,3.3,-11.9,20.9,-8.5,-1.4,.,.,.,.,.
O=C(/C=C/c1ccccc1)Nc1cccc(C(=O)O)c1,99.6*,89.5*,98.7*,2.0,96.6*,2.6,-25.0,98.9*,103.1*,95.3*,98.0*
CN(C)S(=O)(=O)c1ccc2nc(NC(=O)c3cccs3)sc2c1,55.3*,5.7,72.8*,-236.8,39.8,3.2,77.4*,74.3*,89.6*,72.2*,75.9*
COc1ccccc1NC(=O)c1ccc(CSc2ccccc2)o1,0.8,2.2,-4.8,5.5,-5.0,-1.6,.,.,.,.,.
CCOc1ccc(N2CC(C(=O)Nc3nnc(C4CCCCC4)s3)CC2=O)cc1 (stereo not given),1.6,-4.8,-18.6,3.4,3.0,-1.1,.,.,.,.,.
CCC(=O)Nc1ccc(NC(=O)c2cccc(OC)c2)nc1,41.1,1.0,42.3,20.7,11.4,-1.5,.,.,.,.,.
NC(=O)c1ccsc1NC(=O)c1ccc2c(c1)CCCC2,99.1*,11.4,95.8*,-177.5,96.0*,-11.5,97.3*,97.3*,101.4*,95.5*,67.3*
COC(=O)c1ccccc1-c1ccc(/C=C2\C(=O)N(c3ccccc3)N=C2c2ccccc2)o1,13.0,0.6,52.9*,26.7,9.4,1.2,11.1,6.5,-3.9,-0.2,0.0
SMILES,SENP7 inh,HSP90 inh,SENP6 block,SENP8 block-1,SENP8 block-2,SENP1 FRET inh,SENP8 conf,SENP6 conf,SENP7 confirm,Casp3 SENP sel,Luc interf
O=C(CSc1nc(-c2ccco2)cc(C(F)(F)F)n1)NCCCN1CCOCC1,-6.8,-2.3,-15.5,-115.0,-13.2,-0.5,.,.,.,.,.
CC(/C=N/N1CCN(c2ccccc2)CC1)=C\c1ccccc1,75.5*,-1.8,0.4,13.8,10.7,0.1,-10.1,-6.4,-8.6,25.0,-3.1
C/C(=N/OCc1ccc(Br)cc1)c1ccccn1,90.9*,-1.6,-6.3,30.6,81.9*,2.1,3.7,87.8*,99.5*,75.1*,49.1
CCCS(=O)(=O)NC(=O)C1(C)CCCN(C(=O)COc2ccccc2)C1 (stereo not given),.,.,.,7.6,.,2.3,.,.,.,.,.
C=CCCC(=O)N1C[C@H]2CON(C)[C@H]2C[C@H]1c1cccc(N2CCOCC2)c1,.,.,.,15.1,.,2.2,.,.,.,.,.
O=C(Nc1ccc2ccccc2n1)c1ccccc1,93.3*,11.5,87.6*,19.0,87.0*,0.3,84.7*,84.9*,97.8*,89.3*,89.0*
Cc1ccc(S(=O)(=O)c2n[nH]n3c2nc(=O)c2ccccc23)cc1,8.3,-1.1,-14.1,-237.0,1.1,-0.3,.,.,.,.,.
O=C(c1ccc2c3n(nc2c1)-c1ccccc1CO3)N1CCCCC1,94.6*,.,96.5*,-8.3,91.3*,-0.3,97.3*,97.7*,101.3*,97.2*,96.3*
O=C(O)c1ccc(SCc2ccccc2)nc1,-1.0,.,76.2*,9.0,55.8*,1.7,7.1,72.2*,91.7*,90.8*,79.6*
COc1cccc2sc3cc(NCc4ccc5c(c4)OCO5)ccc3c(=O)c12,58.2*,.,10.6,-487.2,14.1,-62.7,1.7,2.5,3.1,14.7,12.5
CC(C)C(=O)NC(=S)Nc1c(Cl)ccc2nsnc12,-0.2,-2.9,-11.2,20.4,8.4,1.0,.,.,.,.,.
